In the library only some 3.5% were active in any assay of this set; here they are far more common.
MrgX1 ag: agonists of human MrgX1 receptor, primary screen, HEK293 cells, Fluo-4 calcium flux. B-score at 10 µM. actives 0.44% (n = 310,000). Mas-related G-protein coupled receptor member X1 (Homo sapiens), Q96LB2. Fluo-4 calcium fluorescence, agonist mode; active compounds read high;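 active means calcium response B-score plate-corrected fluorescence ratio at least 3 library SD, with starting fluorescence B-score inside 5 SD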
Target sequence (Q96LB2 whole entry, looked up): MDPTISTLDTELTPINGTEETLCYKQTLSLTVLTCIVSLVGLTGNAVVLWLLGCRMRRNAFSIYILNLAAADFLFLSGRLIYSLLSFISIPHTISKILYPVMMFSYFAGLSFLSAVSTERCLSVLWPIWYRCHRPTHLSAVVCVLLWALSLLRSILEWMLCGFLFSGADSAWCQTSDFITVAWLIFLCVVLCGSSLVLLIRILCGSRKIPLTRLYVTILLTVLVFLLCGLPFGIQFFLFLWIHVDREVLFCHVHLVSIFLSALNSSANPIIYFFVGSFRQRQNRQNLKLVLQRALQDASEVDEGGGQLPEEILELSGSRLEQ
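System – MrgX1-expressing HEK293 cells · Incubation – cells plated overnight, dye loaded 0.5 h 37 °C, 0.5 h room temperature · Technique – kinetic Fluo-4 NW fluorescence of intracellular calcium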
RGS4 act: RGS4 potentiators or activators, primary screen, cell-based, HEK293 M3R inducible RGS4, calcium flux; carbachol calcium flux Fluo4; active compounds read low; B-score at 10 µM; actives 0.92% (n = 310,000); AID 463111, 2010;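 active means B-score of the integrated calcium signal more than 4 SD below the library mean, with starting fluorescence not abnormally high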;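 further: negative B-score means reduced calcium response which marks RGS4 activation or potentiation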
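Test system: HEK293 cells with stable M3R and inducible RGS4; also added: carbachol at ECmax as muscarinic agonist stimulus; schedule: dye loading 30 min 37 °C, buffer rest 30 min RT; technique: kinetic calcium fluorescence imaging with Fluo4-AM dye, 2 µM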
MrgX1 antag: antagonists of human MrgX1 receptor, primary screen, HEK293 cells, Fluo-4 calcium flux. BAM8-22 antagonism; active compounds read low. B-score at 10 µM. actives 1.3% (n = 310,000);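 active means calcium-response B-score plate-corrected more than 3 library SD below zero, starting fluorescence within 5 deviations, no agonist response on first addition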;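 further: peak minus trough fluorescence over baseline after final BAM8-22 challenge near maximal dose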
RGS4 inh: RGS4 inhibitors, primary screen, cell-based, HEK293 M3R inducible RGS4, calcium flux. Fluo-4 calcium flux; active compounds read high; triggered by carbachol at its EC20. B-score at 10 µM. actives 0.45% (n = 310,000). AID 463165, 2010;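 active means B-score, a plate-corrected calcium signal, over three deviations above library mean, with baseline fluorescence within five deviations of library mean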;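 further: RGS4 expression induced by doxycycline in cells with stable M3 receptor; B-score is computed from the integrated fluorescence ratio over baseline after carbachol; higher B-score means a larger calcium signal and so more RGS4 inhibition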
Target sequence (P49798 whole entry, looked up): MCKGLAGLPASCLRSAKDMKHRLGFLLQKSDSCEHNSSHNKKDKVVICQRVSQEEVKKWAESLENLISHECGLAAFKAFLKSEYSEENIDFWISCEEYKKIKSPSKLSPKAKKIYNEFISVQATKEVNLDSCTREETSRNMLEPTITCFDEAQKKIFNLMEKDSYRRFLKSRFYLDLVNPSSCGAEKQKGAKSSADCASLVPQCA
MrgX1 PAM: positive allosteric modulators of MrgX1, primary screen, HEK293 cells, Fluo-4 calcium flux; FDSS; active compounds read high; actives 0.63% (n = 310,000); B-score at 10 µM;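 active means plate-corrected calcium response at least 3 library SD above typical, normal starting fluorescence, not activating the receptor alone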;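 further: compound read alongside a low EC10 to EC30 dose of BAM8-22 agonist; peak minus trough fluorescence over baseline measured at the second addition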
MrgX1 antag conf: MrgX1 receptor antagonists, duplicate retest, confirmation, HEK293 cells, Fluo-4 calcium flux | shares compounds with MrgX1 antag | BAM8-22 calcium flux; active compounds read low | remaining BAM8-22 calcium response % of control (active compounds read low), % at 10 µM | actives 19% (n = 2,300);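 active means remaining agonist calcium response no higher than 100% minus 3 SD of agonist-only control wells, with starting fluorescence near control levels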;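 further: agonist BAM8-22 given at a near maximal EC90 to ECmax level; peak minus minimum fluorescence divided by baseline after agonist addition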
HEK293 Ca flux: nonspecific calcium signal in parental HEK293, confirmation, counter-screen for MrgX1 antagonist project, parental HEK293 cells, Fluo-4 calcium flux. actives 2% (n = 4,000). AID 624111, 2012. shares compounds with MrgX1 antag. fluorescence ratio F(max-min)/F0 at 10 µM. Fluo-4 calcium fluorescence, FDSS;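 active means duplicate-averaged calcium fluorescence ratio at least three times the standard deviation of buffer wells, a nonspecific response in parental cells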
HEK293 Ca counter: calcium response in parental HEK293 cells, primary screen, counter-screen for MrgX1 allosteric activator project, cell-based, Fluo-4 calcium flux, duplicate; fluorescence ratio F(max-min)/F0 at 10 µM; Fluo-4 fluorescence ratio; active compounds read high; actives 0.4% (n = 4,000); shares compounds with MrgX1 antag;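 active means calcium fluorescence ratio, averaged over duplicates, at least 3 SD of the buffer-well ratio, meaning a nonspecific response in receptor-free cells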;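 further: untransfected parental HEK293 lacking MrgX1 used as counterscreen for MrgX1 allosteric activators; fluorescence change taken during the second addition on a kinetic imager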
HEK293 Ca cntr2: calcium response in parental HEK293 cells, primary screen, counter-screen for MrgX1 agonist project, cell-based, Fluo-4 calcium flux, duplicate, agonist mode. shares compounds with MrgX1 antag. Fluo-4 calcium fluorescence (FDSS); active compounds read high. fluorescence ratio F(max-min)/F0 at 10 µM. actives 8.7% (n = 4,000). AID 624115, 2012;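 active means calcium fluorescence ratio at least three times the spread of buffer wells, meaning a non-specific response in parental cells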
Large screens that a line does not name were inactive (follow-up assays come after a bar, where shown).

S=C(Nc1ccc2nsnc2c1)N1CCCCCC1	none
CCCC(=O)C1=C(O)C(C(=O)OC)C(C)(C)CC1=Nc1ccccc1 (centres undefined)	none
CCOC(=O)c1ccc(N=c2ssnc2Cl)cc1	none (no result: MrgX1 ag, MrgX1 antag, MrgX1 PAM)
COc1cc(/C=C2/SC(=O)NC2=O)ccc1OC(=O)c1ccco1	none
CC1=C(C(=O)Nc2ccccn2)C(c2cn(C)nc2C)C2=C(CCCC2=O)N1 (centres undefined)	MrgX1 antag -4.94 | MrgX1 antag conf inactive | HEK293 Ca flux inactive | HEK293 Ca counter inactive | HEK293 Ca cntr2 inactive
O=C(Oc1cccc(-n2cnnn2)c1)c1ccco1	MrgX1 antag -6.53 | MrgX1 antag conf 78.6% | HEK293 Ca flux inactive | HEK293 Ca counter inactive | HEK293 Ca cntr2 inactive
CN(C(=O)c1cccc(Br)c1)C1CCS(=O)(=O)C1 (centres undefined)	MrgX1 antag -4.54 | MrgX1 antag conf inactive | HEK293 Ca flux inactive | HEK293 Ca counter inactive | HEK293 Ca cntr2 inactive
O=C(NCC1CCN(Cc2cccc(Cl)c2)CC1)Nc1ccccc1Cl	MrgX1 antag -5.7 | MrgX1 antag conf inactive | HEK293 Ca flux inactive | HEK293 Ca counter inactive | HEK293 Ca cntr2 inactive
COc1ccccc1CNC(=O)c1ccc(S(=O)(=O)N(C)C)cc1	none
CC1=C(C(=O)c2ccccc2)C(c2ccc(N3CCOCC3)cc2)NC(=O)N1 (centres undefined)	MrgX1 antag -8.1 | MrgX1 antag conf 73% | HEK293 Ca flux inactive | HEK293 Ca counter inactive | HEK293 Ca cntr2 inactive
COc1cccc(Nc2nc(NCCO)nc(N3CCCC3)n2)c1	none
O=C(N/N=C/c1cccs1)c1ccc2nc[nH]c2c1	none
COc1ccccc1-c1c(C)nn2c(N)c(-c3ccc(Cl)cc3)cnc12	none
Cc1ccc(C)c(Nc2ncccc2C(=O)NCc2cccs2)c1	none
CN1CCN(C(=O)CCN2C(=O)/C(=C/c3cccc(Br)c3)SC2=S)CC1	none
CCC(CC)C(=O)Nc1cccc(C(=O)Nc2ccc3c(c2)OCO3)c1	MrgX1 antag -6 | MrgX1 antag conf inactive | HEK293 Ca flux inactive | HEK293 Ca counter inactive | HEK293 Ca cntr2 inactive
CC1Cc2ccccc2N1S(=O)(=O)c1cccc(C(=O)Nc2cccnc2)c1 (centres undefined)	MrgX1 antag -4.6 | MrgX1 antag conf inactive | HEK293 Ca flux inactive | HEK293 Ca counter inactive | HEK293 Ca cntr2 inactive
COc1ccccc1N1CCN(C(=O)C(F)F)CC1	MrgX1 antag -6.8 | MrgX1 antag conf inactive | HEK293 Ca flux inactive | HEK293 Ca counter inactive | HEK293 Ca cntr2 inactive
O=C(/C=C1\SC(=O)N(CC(=O)Nc2ccc(Cl)cc2)C1=O)Nc1ccc(F)cc1	none
COC(=O)CCC(=O)Nc1cccc(Cl)c1	MrgX1 antag -5.4 | MrgX1 antag conf 84% | HEK293 Ca flux inactive | HEK293 Ca counter inactive | HEK293 Ca cntr2 inactive
O=C(/C=C/c1ccco1)N1CCN(S(=O)(=O)c2cccs2)CC1	none
Cn1c(-c2ccccc2F)cc2onc(-c3ccccc3)c2c1=O	none (no result: RGS4 act, RGS4 inh)
CCc1cccc(CC)c1-n1c(SCC(=O)N2CCc3ccccc3C2)nnc1-c1cccnc1	MrgX1 antag -7.82 | MrgX1 antag conf inactive | HEK293 Ca flux inactive | HEK293 Ca counter inactive | HEK293 Ca cntr2 inactive
CC(C)Cc1ccc(C(C)C(=O)N2CCOCC2)cc1 (centres undefined)	none
CCOc1ccc(NC(=O)CS(=O)(=O)c2cn(C)c3ccccc23)cc1	MrgX1 antag -8 | MrgX1 antag conf inactive | HEK293 Ca flux inactive | HEK293 Ca counter inactive | HEK293 Ca cntr2 inactive
Cc1ccc(S(=O)(=O)N(C)C)cc1NC(=O)CSc1nc2ccccc2c(=O)n1CC1CCCO1 (centres undefined)	none
COc1ccccc1CNC(=O)CSc1ccc(C(=O)Nc2ccccc2OC)cc1[N+](=O)[O-]	none
CN(/N=C/c1ccc(-c2ccc([N+](=O)[O-])cc2)o1)c1ccccc1	MrgX1 antag -11 | MrgX1 antag conf inactive | HEK293 Ca flux inactive | HEK293 Ca counter inactive | HEK293 Ca cntr2 inactive
COC(=O)Oc1cncc(C(=O)O)c1	MrgX1 antag -5.15 | MrgX1 antag conf inactive | HEK293 Ca flux inactive | HEK293 Ca counter inactive | HEK293 Ca cntr2 inactive
Cc1ccc(C(=O)NC(N(C)C)C(Cl)(Cl)Cl)cc1 (centres undefined)	MrgX1 antag -4.53 | MrgX1 antag conf inactive | HEK293 Ca flux inactive | HEK293 Ca counter inactive | HEK293 Ca cntr2 inactive
COc1ccc(C(=O)Oc2ccc3c(C)cc(=O)oc3c2C(C)=O)cc1	MrgX1 antag -4.6 | MrgX1 antag conf inactive | HEK293 Ca flux inactive | HEK293 Ca counter inactive | HEK293 Ca cntr2 inactive
CCOC(=O)[C@@H]1[C@H]2COc3ccc(Br)cc3[C@H]2N2C(=O)N(c3ccc(F)cc3)C(=O)[C@]12C	none
Cc1ccc(S(=O)(=O)N(C)C)cc1NC(=S)NC(=O)C12CC3CC(CC(C3)C1)C2	MrgX1 antag -6.59 | MrgX1 antag conf inactive | HEK293 Ca flux inactive | HEK293 Ca counter inactive | HEK293 Ca cntr2 inactive
O=C(Nc1ccccc1F)c1ccc(C(=O)c2ccccc2)cc1	MrgX1 antag -5.6 | MrgX1 antag conf 84% | HEK293 Ca flux inactive | HEK293 Ca counter inactive | HEK293 Ca cntr2 inactive
Cn1cccc1/C=C1\SC(=Nc2ccccc2)NC1=O	none
CCC(Sc1nc2n[nH]c(C)c2c(=N)n1-c1cccc(Cl)c1)C(=O)NCCOC (centres undefined)	none
NC(=O)c1ccccc1NC(=O)CCN1C(=O)c2ccccc2C1=O	MrgX1 antag -6.9 | MrgX1 antag conf 85% | HEK293 Ca flux inactive | HEK293 Ca counter inactive | HEK293 Ca cntr2 inactive
CCOC(=O)c1sc(NC(=O)CSc2nc(C)cc(C)c2C#N)c(C#N)c1C	MrgX1 antag -7.3 | MrgX1 antag conf inactive | HEK293 Ca flux inactive | HEK293 Ca counter inactive | HEK293 Ca cntr2 inactive
O=C(Nc1cccc(F)c1)Nc1ccnn1C1CCN(C(=O)c2cscn2)CC1	MrgX1 antag -7.3 | MrgX1 antag conf inactive | HEK293 Ca flux inactive | HEK293 Ca counter inactive | HEK293 Ca cntr2 inactive

From PubChem
